Measurements from ChEMBL document CHEMBL5038630 (J Med Chem, 2022).
The source made the active and inactive calls. The calls are words filed in the database; no cut-off is given here.

Tests used:
[1] = biological target: Glutamate NMDA receptor; Grin1/Grin2a (Rattus norvegicus, UniProt P35439+Q00959); test: Agonist activity at rat GluN1/GluN2A NMDA receptor expressed in Xenopus oocytes measured after 4 days in presence of L-glutamte by two-electrode voltage-clamp recording assay; type: cell-based, Oocyte
Method in brief: (§1)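 Rat GluN1 plus GluN2A or GluN2B cRNA (1:2) in Xenopus oocytes. TEVC at −40 mV, room temperature, 2–4 days post-injection. Bath: 90 mM NaCl, 1 mM KCl, 10 mM HEPES, 0.5 mM BaCl2, 0.01 mM EDTA, pH 7.4. Oocytes were BAPTA-injected before recording. Agonist applied with 300 μM L-Glu throughout. NR means <5% response at the stated concentration. 3–14 oocytes.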

[2] = biological target: Glutamate NMDA receptor; Grin1/Grin2c (Rattus norvegicus, UniProt P35439+Q00961); test: Agonist activity at rat GluN1/GluN2C NMDA receptor expressed in Xenopus oocytes measured after 4 days in presence of L-glutamte by two-electrode voltage-clamp recording assay; type: cell-based, Oocyte
Method in brief: (§2)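 Xenopus oocytes were injected with rat GluN1 and GluN2C or GluN2D cRNA (1:2) and recorded by TEVC 2–4 days later at −40 mV, room temperature, pH 7.4 HEPES/NaCl/BaCl2 saline. Concentration-response with 300 μM L-Glu present. NR means <5% response at the concentration given. DMSO ≤0.5%. 3–14 oocytes.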

[3] = biological target: Ionotropic glutamate receptor NMDA 1/2D (Rattus norvegicus, UniProt P35439+Q62645); test: Agonist activity at rat GluN1/GluN2D NMDA receptor expressed in Xenopus oocytes measured after 4 days in presence of L-glutamte by two-electrode voltage-clamp recording assay; type: cell-based, Oocyte; method in brief: as §2
[4] = biological target: T1, Glutamate NMDA receptor; Grin1/Grin2a (Rattus norvegicus) (UniProt P35439+Q00959); test: Agonist activity at rat GluN1/GluN2A NMDA receptor expressed in Xenopus oocytes assessed as maximal relative efficacy measured after 4 days in presence of L-glutamte by two-electrode voltage-clamp recording assay relative to glycine; type: cell-based; settings: Oocyte, time 4.0 day
Method in brief: (§3)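 Rat GluN1 plus GluN2A or GluN2B cRNA (1:2) in Xenopus oocytes. TEVC at −40 mV, room temperature, 2–4 days post-injection. Bath: 90 mM NaCl, 1 mM KCl, 10 mM HEPES, 0.5 mM BaCl2, 0.01 mM EDTA, pH 7.4. Oocytes were BAPTA-injected before recording. Agonist applied with 300 μM L-Glu throughout. […] NR means <5% response at the stated concentration. 3–14 oocytes.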

[5] = biological target: T2, Glutamate NMDA receptor; Grin1/Grin2b (Rattus norvegicus) (UniProt P35439+Q00960); test: Agonist activity at rat GluN1/GluN2B NMDA receptor expressed in Xenopus oocytes assessed as maximal relative efficacy measured at 10 uM after 4 days in presence of L-glutamte by two-electrode voltage-clamp recording assay relative to glycine; type: cell-based; settings: Oocyte, time 4.0 day; method in brief: as §3
[6] = biological target: Glutamate NMDA receptor; Grin1/Grin2c (Rattus norvegicus) (UniProt P35439+Q00961); test: Agonist activity at rat GluN1/GluN2C NMDA receptor expressed in Xenopus oocytes assessed as maximal relative efficacy measured after 4 days in presence of L-glutamte by two-electrode voltage-clamp recording assay relative to glycine; type: cell-based; settings: Oocyte, time 4.0 day
Method in brief: (§4)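 Xenopus oocytes were injected with rat GluN1 and GluN2C or GluN2D cRNA (1:2) and recorded by TEVC 2–4 days later at −40 mV, room temperature, pH 7.4 HEPES/NaCl/BaCl2 saline. Concentration-response with 300 μM L-Glu present. […] NR means <5% response at the concentration given. DMSO ≤0.5%. 3–14 oocytes.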

[7] = biological target: T3, Ionotropic glutamate receptor NMDA 1/2D (Rattus norvegicus) (UniProt P35439+Q62645); test: Agonist activity at rat GluN1/GluN2D NMDA receptor expressed in Xenopus oocytes assessed as maximal relative efficacy measured after 4 days in presence of L-glutamte by two-electrode voltage-clamp recording assay relative to glycine; type: cell-based; settings: Oocyte, time 4.0 day; method in brief: as §4
[8] = biological target: T2, Glutamate NMDA receptor; Grin1/Grin2b (Rattus norvegicus); test: Agonist activity at rat GluN1/GluN2B NMDA receptor expressed in Xenopus oocytes assessed as maximal relative efficacy measured at 100 uM after 4 days in presence of L-glutamte by two-electrode voltage-clamp recording assay relative to glycine; type: cell-based; settings: Oocyte, time 4.0 day; method in brief: as §3
[9] = biological target: T3, Ionotropic glutamate receptor NMDA 1/2D (Rattus norvegicus); test: Agonist activity at rat GluN1/GluN2D NMDA receptor expressed in Xenopus oocytes assessed as maximal relative efficacy measured at 100 uM after 4 days in presence of L-glutamte by two-electrode voltage-clamp recording assay relative to glycine; type: cell-based; settings: Oocyte, time 4.0 day; method in brief: as §4
[10] = biological target: T2, Glutamate NMDA receptor; Grin1/Grin2b (Rattus norvegicus); test: Agonist activity at rat GluN1/GluN2B NMDA receptor expressed in Xenopus oocytes assessed as maximal relative efficacy measured at 300 uM after 4 days in presence of L-glutamte by two-electrode voltage-clamp recording assay relative to glycine; type: cell-based; settings: Oocyte, time 4.0 day; method in brief: as §3
[11] = biological target: T3, Ionotropic glutamate receptor NMDA 1/2D (Rattus norvegicus); test: Agonist activity at rat GluN1/GluN2D NMDA receptor expressed in Xenopus oocytes assessed as maximal relative efficacy measured at 300 uM after 4 days in presence of L-glutamte by two-electrode voltage-clamp recording assay relative to glycine; type: cell-based; settings: Oocyte, time 4.0 day; method in brief: as §4
[12] = biological target: T1, Glutamate NMDA receptor; Grin1/Grin2a (Rattus norvegicus); test: Agonist activity at rat GluN1/GluN2A NMDA receptor expressed in Xenopus oocytes assessed as maximal relative efficacy measured at 30 uM after 4 days in presence of L-glutamte by two-electrode voltage-clamp recording assay relative to glycine; type: cell-based; settings: Oocyte, time 4.0 day; method in brief: as §3
[13] = biological target: T2, Glutamate NMDA receptor; Grin1/Grin2b (Rattus norvegicus); test: Agonist activity at rat GluN1/GluN2B NMDA receptor expressed in Xenopus oocytes assessed as maximal relative efficacy measured at 30 uM after 4 days in presence of L-glutamte by two-electrode voltage-clamp recording assay relative to glycine; type: cell-based; settings: Oocyte, time 4.0 day; method in brief: as §3
[14] = biological target: T3, Ionotropic glutamate receptor NMDA 1/2D (Rattus norvegicus); test: Agonist activity at rat GluN1/GluN2D NMDA receptor expressed in Xenopus oocytes assessed as maximal relative efficacy measured at 30 uM after 4 days in presence of L-glutamte by two-electrode voltage-clamp recording assay relative to glycine; type: cell-based; settings: Oocyte, time 4.0 day; method in brief: as §4
[15] = biological target: T1, Glutamate NMDA receptor; Grin1/Grin2a (Rattus norvegicus); test: Agonist activity at rat GluN1/GluN2A NMDA receptor expressed in Xenopus oocytes assessed as maximal relative efficacy measured at 300 uM after 4 days in presence of L-glutamte by two-electrode voltage-clamp recording assay relative to glycine; type: cell-based; settings: Oocyte, time 4.0 day; method in brief: as §3
[16] = biological target: Glutamate NMDA receptor; Grin1/Grin2b (Rattus norvegicus, UniProt P35439+Q00960); test: Agonist activity at rat GluN1/GluN2B NMDA receptor expressed in Xenopus oocytes measured after 4 days in presence of L-glutamte by two-electrode voltage-clamp recording assay; type: cell-based, Oocyte; method in brief: as §1
[17] = tested on: Oocyte; test: Agonist activity at recombinant GluN1a/GluN2B NMDA receptor (unknown origin) expressed in Xenopus oocytes assessed as inhibition of glycine-induced activation of current measured at 10 uM after 4 days in presence of L-glutamte by two-electrode voltage-clamp recording assay; type: cell-based; settings: Homo sapiens, filed as agonist, time 4.0 day
Method in brief: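 Oocytes expressing GluN1/2B were BAPTA-injected and held under two-electrode voltage clamp in continuous 300 μM L-Glu. […] Values are mean ± SEM from 12 oocytes.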

[18] = Binding affinity at recombinant GluN1a/GluN2B NMDA receptor (unknown origin) expressed in Xenopus oocytes measured after 4 days in presence of L-glutamte by two-electrode voltage-clamp recording assay; type: cell-based, Homo sapiens; settings: oocyte
[19] = tested on: Oocyte; test: Agonist activity at mutant GluN1 F484A/T518 mutant//GluN3A NMDA receptor (unknown origin) expressed in Xenopus oocytes measured after 4 days in presence of glycine by two-electrode voltage-clamp recording assay; type: cell-based; settings: Homo sapiens, time 4.0 day
[20] = tested on: Oocyte; test: Agonist activity at mutant GluN1 F484A/T518 mutant//GluN3B NMDA receptor (unknown origin) expressed in Xenopus oocytes measured after 4 days in presence of glycine by two-electrode voltage-clamp recording assay; type: cell-based; settings: Homo sapiens, time 4.0 day

Row | Structure (SMILES) | EC50 [1] [nM] | EC50 [2] [nM] | EC50 [3] [nM] | Rmax ([6]; filed as agonist) [%] | Rmax [7] [%] | Rmax [8] [%] | Rmax [6] [%] | Rmax [4] [%] | Rmax [10] [%] | further results
1 | Cc1ccccc1-c1ccc(C(=O)NC[C@@H](N)C(=O)O)o1 | 220 | 140 | 260 | 103 | 17 |  |  |  |  | Rmax ([4]; filed as agonist): 58%; Rmax [5]: < 5%
2 | N[C@H](CNC(=O)c1ccc(-c2ccccc2/C=C/c2cccc(F)c2)o1)C(=O)O |  | 750 |  |  |  | < 5 | 22 |  |  | 
3 | N[C@H](CNC(=O)c1ccc(-c2ccc(Cl)cc2)o1)C(=O)O | 4300 | 1700 |  | 44 |  | < 5 |  | 14 |  | Rmax [9]: < 5%
4 | COCc1ccccc1-c1ccc(C(=O)NC[C@@H](N)C(=O)O)o1 | 3100 | 1600 | 3200 | 114 | 11 |  |  | 32 | < 5 | 
5 | N[C@H](CNC(=O)c1ccc(-c2cccc3c2OCCO3)o1)C(=O)O |  | 3900 |  |  |  |  | 17 |  | < 5 | 
6 | N[C@H](CNC(=O)c1ccc(-c2ccccc2C(F)(F)F)o1)C(=O)O | 130 | 40 |  |  |  | < 5 | 36 | 24 |  | Rmax [9]: < 5%
7 | N[C@H](CNC(=O)c1ccc(-c2cccc(C(F)(F)F)c2)o1)C(=O)O | 6600 | 1800 | 7700 |  | 35 |  | 36 | 17 | < 5 | 
8 | N[C@H](CNC(=O)c1ccc(-c2ccccc2)o1)C(=O)O | 4800 | 2900 | 4300 | 77 | 16 |  |  | 22 | < 5 | 
9 | CN(C)S(=O)(=O)c1ccccc1-c1ccc(C(=O)NC[C@@H](N)C(=O)O)o1 | 10000 | 4800 |  | 119 |  |  |  | 22 | < 5 | Rmax [11]: < 5%
10 | N[C@H](CNC(=O)c1ccc(-c2ccccc2/C=C/c2ccccc2)o1)C(=O)O |  | 5800 |  |  |  |  | 16 |  |  | Rmax [12]: < 5%; Rmax [13]: < 5%; Rmax [14]: < 5%
11 | N[C@H](CNC(=O)c1ccc(-c2ccccc2OCc2ccccc2)o1)C(=O)O |  | 4000 |  | 157 |  |  |  |  | < 5 | Rmax [15]: < 5%
12 | N[C@H](CNC(=O)c1ccc(-c2cccc3ccccc23)o1)C(=O)O | 180 | 110 | 230 | 53 | 12 |  |  | 29 | < 5 | 
13 | N[C@H](CNC(=O)c1ccc(-c2cccc(Cl)c2)o1)C(=O)O | 4900 | 1300 | 5000 | 68 | 38 |  |  | 27 | < 5 | 
14 | N[C@H](CNC(=O)c1ccc(-c2ccc(Cl)cc2[N+](=O)[O-])o1)C(=O)O |  | 74 |  |  |  | < 5 | 28 |  |  | IC50 [16]: 10000 nM; Rmax [9]: < 5%; inhibition [17]: 57%; Ki [18]: 100 nM; inhibition [19]: inactive; inhibition [20]: inactive
15 | COc1ccc(-c2ccc(C(=O)NC[C@@H](N)C(=O)O)o2)cc1 |  | 1300 |  |  |  | < 5 | 26 |  |  | Rmax [9]: < 5%
16 | N[C@H](CNC(=O)c1ccc(-c2ccccc2Br)o1)C(=O)O | 53 | 36 | 80 | 49 | 9 | < 5 |  | 34 |  | 
17 | N[C@H](CNC(=O)c1ccc(-c2ccccc2Cl)o1)C(=O)O | 260 | 120 | 270 | 70 | 11 |  |  | 38 | < 5 | 
18 | N[C@H](CNC(=O)c1ccc(-c2ccc(Cl)c(Cl)c2)o1)C(=O)O | 23000 | 4200 | 31000 | 74 | 24 |  |  | 20 | < 5 | 
